Test results reported in ChEMBL document CHEMBL1134326, “C-16 artemisinin derivatives and their antimalarial and cytotoxic activities: syntheses of artemisinin monomers, dimers, trimers, and tetramers by nucleophilic additions to artemisitene” (J Med Chem, 2001).

Assays:
BC [1] = experiment: Cytotoxicity against BC cells; assay type: functional, cell-based; conditions: Homo sapiens
How it was run: (§1)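 Colorimetric cytotoxicity assay after Skehan on KB, BC and vero cell lines. Maximum concentration tested 130 µM. Ellipticine was the positive control. IC50 is reported in µM.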

Vero = experiment: Cytotoxicity against vero cells.; assay type: functional, cell-based; conditions: Chlorocebus sabaeus; how it was run: as §1
KB = experiment: Cytotoxicity against KB cells; assay type: functional, cell-based; conditions: Homo sapiens; how it was run: as §1
[2] = Therapeutic index (TI) determined as IC50 of vero cells to that of EC50; assay type: cell-based; conditions: plasmodium falciparum, read-out: TI
Plasmodium falciparum = experiment: Antimalarial activity against Plasmodium falciparum; assay type: functional, organism-based
How it was run: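 P. falciparum K1 (multidrug-resistant), asexual erythrocytic stage kept in continuous in vitro culture; microculture radioisotope method after Desjardins. EC50 is the concentration giving 50% reduction in parasite growth, measured as [3H]hypoxanthine uptake. Artemisinin and dihydroartemisinin served as standards.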

BC [3] = experiment: Cytotoxicity against BC cells.; assay type: functional, cell-based; conditions: Homo sapiens; how it was run: as §1
[4] = Cytotoxicity against KB cells.; assay type: functional, cell-based; conditions: Homo sapiens; how it was run: as §1
[5] = Therapeutic index(TI) as IC50 of vero cells to that of EC50; assay type: cell-based, Cricetulus griseus; conditions: chinese hamster, read-out: Ti

## C[C@@H]1CC[C@H]2C(CCC(=O)c3ccccc3)C(=O)O[C@@H]3O[C@]4(C)CC[C@@H]1C32OO4 (stereo not given in full)
BC [1]
  IA: Cytotoxic
Vero
  IC50: > 130000 nM
KB
  IA: Cytotoxic
[2]
  selectivity ratio: > 1
Plasmodium falciparum
  EC50: 12.8 nM

## C[C@@H]1CC[C@H]2[C@@H](Cc3ccc(F)cc3)C(=O)O[C@@H]3O[C@]4(C)CC[C@@H]1[C@]32OO4
BC [1]
  IA: Cytotoxic
Vero
  IC50: > 130000 nM
KB
  IA: Cytotoxic
[2]
  selectivity ratio: 1.9
Plasmodium falciparum
  EC50: 6.7 nM

## CCCCC1(CC2C(=O)OC3OC4(C)CCC5C(C)CCC2C35OO4)C(=O)OC2OC3(C)CCC4C(C)CCC1C24OO3 (stereo not given)
BC [1]
  IA: Cytotoxic
Vero
  IC50: > 130000 nM
KB
  IA: Cytotoxic
[2]
  selectivity ratio: > 3
Plasmodium falciparum
  EC50: 4.3 nM

## COC(=O)C(C)(C)CC1C(=O)O[C@@H]2OC3(C)CC[C@H]4[C@H](C)CC[C@@H]1[C@@]24OO3 (single isomer, unassigned)
BC [1]
  IA: Cytotoxic
Vero
  IC50: > 130000 nM
KB
  IA: Cytotoxic
[2]
  selectivity ratio: > 5
Plasmodium falciparum
  EC50: > 26.1 nM

## CCCCCCC1(CC2C(=O)OC3OC4(C)CCC5C(C)CCC2C35OO4)C(=O)OC2OC3(C)CCC4C(C)CCC1C24OO3 (stereo not given)
BC [3]
  IC50: 1300 nM
Vero
  IC50: 2500 nM
[4]
  IC50: 4000 nM
[5]
  selectivity ratio: 5
Plasmodium falciparum
  EC50: 5 nM

## CCC[C@@H]1C(=O)O[C@@H]2O[C@]3(C)CC[C@H]4[C@H](C)CC[C@@H]1[C@@]24OO3
BC [1]
  IA: Cytotoxic
Vero
  IC50: > 130000 nM
KB
  IA: Cytotoxic
[2]
  selectivity ratio: > 1.2
Plasmodium falciparum
  EC50: 11 nM

## CCCCC[C@H]1C(=O)O[C@@H]2O[C@]3(C)CC[C@H]4[C@H](C)CC[C@@H]1[C@@]24OO3
BC [1]
  IA: Cytotoxic
Vero
  IC50: > 130000 nM
KB
  IA: Cytotoxic
[2]
  selectivity ratio: > 1.5
Plasmodium falciparum
  EC50: 8.9 nM

## C[C@@H]1CC[C@H]2C(CCC(=O)c3ccc[nH]3)C(=O)O[C@@H]3O[C@]4(C)CC[C@@H]1[C@]32OO4 (stereo not given in full)
BC [1]
  IA: Cytotoxic
Vero
  IC50: > 130000 nM
KB
  IA: Cytotoxic
[2]
  selectivity ratio: > 5.2
Plasmodium falciparum
  EC50: 24.8 nM

## CC1CCC2C(CCC(=O)c3ccc[nH]3)C(=O)OC3OC4(C)CCC1C32OO4 (stereo not given)
BC [1]
  IA: Cytotoxic
Vero
  IC50: > 130000 nM
KB
  IA: Cytotoxic
[2]
  selectivity ratio: > 1.5
Plasmodium falciparum
  EC50: 8.8 nM

## CCCC1(CC2C(=O)OC3OC4(C)CCC5C(C)CCC2C35OO4)C(=O)OC2OC3(C)CCC4C(C)CCC1C24OO3 (stereo not given)
BC [1]
  IA: Cytotoxic
Vero
  IC50: > 130000 nM
KB
  IA: Cytotoxic
[2]
  selectivity ratio: > 3
Plasmodium falciparum
  EC50: 4.4 nM

## CCC[C@H]1C(=O)O[C@@H]2O[C@]3(C)CC[C@H]4[C@H](C)CC[C@@H]1[C@@]24OO3
BC [1]
  IA: Cytotoxic
Vero
  IC50: > 130000 nM
KB
  IA: Cytotoxic
[2]
  selectivity ratio: > 2.1
Plasmodium falciparum
  EC50: 6.3 nM
